Among the data in ChEMBL document CHEMBL3352006, “Further evaluation of novel structural modifications to scaffolds that engender PLD isoform selective inhibition” (Bioorg Med Chem Lett, 2014) are IC50 and Ratio IC50 values, retold here.

In general, IC50 refers to the midpoint of a concentration-inhibition curve. A low value points to inhibition by little substance.

Bounds are passed on as bounds.

One assay has as its target T1, Phospholipase D1 (Homo sapiens, UniProt Q13393).
T1 sequence (Q13393 whole entry): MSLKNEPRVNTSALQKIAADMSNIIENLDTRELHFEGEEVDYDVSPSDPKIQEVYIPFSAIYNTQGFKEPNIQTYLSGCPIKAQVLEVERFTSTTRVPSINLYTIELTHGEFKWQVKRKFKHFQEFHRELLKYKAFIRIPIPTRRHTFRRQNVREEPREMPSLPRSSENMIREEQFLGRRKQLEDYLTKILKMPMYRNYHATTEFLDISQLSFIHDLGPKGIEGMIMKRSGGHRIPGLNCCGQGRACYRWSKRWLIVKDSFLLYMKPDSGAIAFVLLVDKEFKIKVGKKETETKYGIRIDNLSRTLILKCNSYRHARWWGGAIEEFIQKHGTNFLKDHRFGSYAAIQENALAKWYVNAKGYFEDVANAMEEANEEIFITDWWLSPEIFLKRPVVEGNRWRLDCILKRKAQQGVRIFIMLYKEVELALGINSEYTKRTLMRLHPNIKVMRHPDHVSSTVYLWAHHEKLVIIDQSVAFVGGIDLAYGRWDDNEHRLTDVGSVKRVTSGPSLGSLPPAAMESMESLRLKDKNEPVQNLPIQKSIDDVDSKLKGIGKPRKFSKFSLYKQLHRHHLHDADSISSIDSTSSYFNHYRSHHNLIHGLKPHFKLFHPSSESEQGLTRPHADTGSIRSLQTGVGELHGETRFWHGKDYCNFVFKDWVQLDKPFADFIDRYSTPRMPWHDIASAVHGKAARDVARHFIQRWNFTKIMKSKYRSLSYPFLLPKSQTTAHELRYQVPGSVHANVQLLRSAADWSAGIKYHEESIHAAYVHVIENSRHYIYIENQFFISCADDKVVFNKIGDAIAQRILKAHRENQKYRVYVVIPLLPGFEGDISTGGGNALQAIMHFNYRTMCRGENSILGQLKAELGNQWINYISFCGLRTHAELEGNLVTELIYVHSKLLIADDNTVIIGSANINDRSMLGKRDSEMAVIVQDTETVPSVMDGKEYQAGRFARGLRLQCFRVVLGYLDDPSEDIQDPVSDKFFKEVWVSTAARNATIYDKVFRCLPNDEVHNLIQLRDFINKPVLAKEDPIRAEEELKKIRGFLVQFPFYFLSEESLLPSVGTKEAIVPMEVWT
In words: Inhibition of PLD1 (unknown origin) expressed in human Calu1 cells by cell-based assay. Set-up: species or system Calu-1.

In assay [1] the test system is Calu-1. In words: Selectivity ratio of IC50 for PLD2 (unknown origin) expressed in HEK293-gfp cells to IC50 for PLD1 (unknown origin) expressed in human Calu1 cells. The assay is classed as cell-based. The method in brief: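 Both IC50s come from cellular assays. PLD1 was measured in Calu-1 cells and PLD2 in HEK293-gfp PLD2 cells. Each IC50 was determined in triplicate. The value is the PLD2 IC50 divided by the PLD1 IC50.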

A further assay has as its target D(2) dopamine receptor (Homo sapiens, UniProt P14416). Kind of assay: Inhibition of dopamine D2 receptor (unknown origin).
A further assay addresses Phospholipase D2 (Homo sapiens, UniProt O14939). In words: Inhibition of PLD2 (unknown origin) expressed in HEK293-gfp cells by cell-based assay. The essentials: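 Cellular assay in HEK293-gfp PLD2 cells; each IC50 determined in triplicate.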
In assay [2] the test system is Calu-1. Kind of assay: Selectivity ratio of IC50 for PLD1 (unknown origin) expressed in human Calu1 cells to IC50 for PLD2 (unknown origin) expressed in HEK293-gfp cells. The class given is cell-based.

Sequence of Phospholipase D2 (O14939 whole entry): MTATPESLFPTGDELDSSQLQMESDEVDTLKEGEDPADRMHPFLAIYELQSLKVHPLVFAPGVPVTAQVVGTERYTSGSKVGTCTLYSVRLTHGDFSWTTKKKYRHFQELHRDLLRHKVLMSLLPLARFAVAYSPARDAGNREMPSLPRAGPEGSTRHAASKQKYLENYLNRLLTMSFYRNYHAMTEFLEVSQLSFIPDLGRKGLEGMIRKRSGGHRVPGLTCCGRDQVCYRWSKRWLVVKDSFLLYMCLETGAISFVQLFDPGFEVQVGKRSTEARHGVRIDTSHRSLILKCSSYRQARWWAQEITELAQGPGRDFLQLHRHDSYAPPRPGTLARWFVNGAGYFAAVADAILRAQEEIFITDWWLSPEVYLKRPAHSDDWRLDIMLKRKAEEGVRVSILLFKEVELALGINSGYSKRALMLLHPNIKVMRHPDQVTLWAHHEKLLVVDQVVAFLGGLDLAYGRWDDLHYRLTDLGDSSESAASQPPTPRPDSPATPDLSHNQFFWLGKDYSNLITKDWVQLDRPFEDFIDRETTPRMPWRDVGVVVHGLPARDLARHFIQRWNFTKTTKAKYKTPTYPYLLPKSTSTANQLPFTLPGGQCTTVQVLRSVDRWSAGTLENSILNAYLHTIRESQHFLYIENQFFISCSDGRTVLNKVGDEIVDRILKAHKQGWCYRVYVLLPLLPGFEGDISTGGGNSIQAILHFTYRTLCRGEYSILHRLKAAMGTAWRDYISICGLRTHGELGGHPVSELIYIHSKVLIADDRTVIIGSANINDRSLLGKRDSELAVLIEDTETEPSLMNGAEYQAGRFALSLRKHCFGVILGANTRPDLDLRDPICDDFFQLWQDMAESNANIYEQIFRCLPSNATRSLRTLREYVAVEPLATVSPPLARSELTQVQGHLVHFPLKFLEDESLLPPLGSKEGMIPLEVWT
Sequence of D(2) dopamine receptor (P14416 whole entry): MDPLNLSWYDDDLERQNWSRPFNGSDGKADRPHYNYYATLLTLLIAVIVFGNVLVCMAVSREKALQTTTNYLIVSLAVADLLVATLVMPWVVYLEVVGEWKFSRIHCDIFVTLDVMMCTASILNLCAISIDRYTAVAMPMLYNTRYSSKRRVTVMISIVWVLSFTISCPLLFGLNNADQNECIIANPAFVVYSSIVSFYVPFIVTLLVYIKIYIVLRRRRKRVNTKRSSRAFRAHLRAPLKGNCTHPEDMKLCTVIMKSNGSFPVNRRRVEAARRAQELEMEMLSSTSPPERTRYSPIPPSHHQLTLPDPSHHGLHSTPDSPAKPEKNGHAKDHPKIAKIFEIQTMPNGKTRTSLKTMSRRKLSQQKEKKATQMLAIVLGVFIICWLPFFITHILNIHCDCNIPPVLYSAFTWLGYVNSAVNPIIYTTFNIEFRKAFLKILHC

With `CC1CC(n2c(=O)[nH]c3ccccc32)CCN1CCNC(=O)c1ccc(F)cc1` (stereo not drawn), the IC50 against Phospholipase D1 was 636 nM. The Ratio IC50 in the assay on Calu-1 [1] was determined as 11.5.
Take `O=C(NCCN1CCC(n2c(=O)[nH]c3ccccc32)C(F)C1)c1ccc(F)c(F)c1` (stereo not drawn): the IC50 was 21 nM on Phospholipase D1 and greater than 10 µM at D(2) dopamine receptor. Moreover, the Ratio IC50 in the assay with Calu-1 [1] came out at 4.7.
`O=C(NCCN1CC2CC(n3c(=O)[nH]c4ccccc43)CC2C1)c1ccc2ccccc2c1` (stereo not drawn) showed an IC50 on Phospholipase D1 of 244 nM. The Ratio IC50 in the assay on Calu-1 [1] stood at 7.3.
With `O=C(NCCN1CC2CC(n3c(=O)[nH]c4ccccc43)CC2C1)c1ccc(F)cc1` (stereo not drawn), the IC50 against Phospholipase D1 was determined as 870 nM; on Phospholipase D2 it was 3570 nM. Further, the Ratio IC50 in the assay on Calu-1 [1] amounted to 4.
`O=C(NCCN1CC2CC(n3c(=O)[nH]c4ccccc43)CC2C1)c1ccc(Br)cc1` (stereo not drawn) showed a 50% inhibitory concentration (IC50) against Phospholipase D1 of 468 nM. In the assay on Calu-1 [1], the Ratio IC50 came out at 5.5.
`O=C(NCCN1CC2CC(n3c(=O)[nH]c4ccccc43)CC2C1)c1cc2cc(F)ccc2[nH]1` (stereo not drawn): the IC50 on Phospholipase D1 turned out to be 230 nM; on Phospholipase D2, 1240 nM. Moreover, the Ratio IC50 in the assay with Calu-1 [1] was 5.4.
For `O=C(NCCN1CC2CC(n3c(=O)[nH]c4ccccc43)CC2C1)c1cc2ccccc2[nH]1` (stereo not drawn) the same measures were 72 nM, 220 nM and 3.
For `O=C(NCCN1CC2CC(n3c(=O)[nH]c4ccccc43)CC2C1)c1ccc(F)c(F)c1` (stereo not drawn) the same measures were 820 nM, 3250 nM and 3.9.
As to `CC(CNC(=O)c1ccc2ccccc2c1)N1CCC2(CC1)C(=O)NCN2c1ccccc1` (racemic), the IC50 on Phospholipase D1 was determined as 315 nM; against Phospholipase D2, 64 nM. Besides, the Ratio IC50 in the assay on Calu-1 [2] is 5.
For `CC(CNC(=O)c1ccc(F)cc1)N1CCC2(CC1)C(=O)NCN2c1ccccc1` (racemic) the same measures were 1490 nM, 290 nM and 5.
Consider `CC(CNC(=O)c1ccc(Br)cc1)N1CCC2(CC1)C(=O)NCN2c1ccccc1` (racemic), for which the results for the IC50 against Phospholipase D1 and on Phospholipase D2 were 230 nM and 120 nM, respectively. Further, the Ratio IC50 in the assay with Calu-1 [2] was 2.
Regarding `CC(CNC(=O)c1cc2cc(F)ccc2[nH]1)N1CCC2(CC1)C(=O)NCN2c1ccccc1` (racemic), the IC50 against Phospholipase D1 is 35 nM; at Phospholipase D2, 18 nM. The Ratio IC50 in the assay on Calu-1 [2] is 2.
Turning to `CC(CNC(=O)c1cc2ccccc2[nH]1)N1CCC2(CC1)C(=O)NCN2c1ccccc1` (racemic), the half-maximal inhibitory concentration (IC50) against Phospholipase D1 was 21 nM; against Phospholipase D2, 6 nM. Besides, the Ratio IC50 in the assay on Calu-1 [2] worked out at 3.
Regarding `CC(CNC(=O)c1ccc(F)c(F)c1)N1CCC2(CC1)C(=O)NCN2c1ccccc1` (racemic), the values for the IC50 at Phospholipase D1 and at Phospholipase D2 were 1080 nM and 17 nM, respectively. Further, the Ratio IC50 with Calu-1 [2] stood at 63.
`CC1CC(n2c(=O)[nH]c3ccccc32)CCN1CCNC(=O)[C@@H]1C[C@H]1c1ccccc1` (relative stereo) came in with an IC50 at Phospholipase D1 of 115 nM. Also, the Ratio IC50 with Calu-1 [1] was 24.
For the compound `O=C(NCCN1CC2CC(n3c(=O)[nH]c4ccccc43)CC2C1)[C@@H]1C[C@H]1c1ccccc1` (relative stereo), the IC50 amounted to 1080 nM on Phospholipase D1 and 115 nM against Phospholipase D2.
